Screening results (PubChem BioAssay)
MrgX1 ag: activates human MrgX1 receptor signaling | Q96LB2 | MrgX1-HEK293 cells, Fluo-4 calcium fluorescence, agonist mode; stronger effect = higher value | hit rate 0.44% among 310,000 | B-score at 10 µM;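 active = calcium response B-score plate-corrected fluorescence ratio at least 3 library SD, with starting fluorescence B-score inside 5 SD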
Target sequence (Q96LB2 whole entry, looked up): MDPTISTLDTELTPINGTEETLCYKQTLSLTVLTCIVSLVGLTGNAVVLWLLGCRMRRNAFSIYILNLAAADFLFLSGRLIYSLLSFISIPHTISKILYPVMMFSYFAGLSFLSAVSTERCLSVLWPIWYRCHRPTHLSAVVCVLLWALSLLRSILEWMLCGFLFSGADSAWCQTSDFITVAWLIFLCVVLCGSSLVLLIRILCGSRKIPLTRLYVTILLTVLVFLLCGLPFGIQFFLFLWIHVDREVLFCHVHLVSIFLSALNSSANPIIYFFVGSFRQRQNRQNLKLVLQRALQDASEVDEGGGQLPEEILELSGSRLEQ
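Material: MrgX1-expressing HEK293 cells / Dosing: compound as first of three additions / Incubation: overnight seeding, then 1 h dark dye loading / Signal: Fluo-4 NW calcium fluorescence / Evaluation: B-scored fluorescence response ratio / Benchmarks: positive and negative control wells on each plate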
RGS4 block: inhibitors of human RGS4 | P49798 | HEK293 M3R/RGS4 inducible, Fluo-4 calcium flux; stronger effect = higher value; triggered by carbachol at its EC20 | B-score at 10 µM | hit rate 0.45% among 310,000 | AID 463165;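 active = B-score, a plate-corrected calcium signal, over three deviations above library mean, with baseline fluorescence within five deviations of library mean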;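 also: RGS4 expression induced by doxycycline in cells with stable M3 receptor; B-score is computed from the integrated fluorescence ratio over baseline after carbachol; higher B-score means a larger calcium signal and so more RGS4 inhibition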
Target sequence (P49798 whole entry, looked up): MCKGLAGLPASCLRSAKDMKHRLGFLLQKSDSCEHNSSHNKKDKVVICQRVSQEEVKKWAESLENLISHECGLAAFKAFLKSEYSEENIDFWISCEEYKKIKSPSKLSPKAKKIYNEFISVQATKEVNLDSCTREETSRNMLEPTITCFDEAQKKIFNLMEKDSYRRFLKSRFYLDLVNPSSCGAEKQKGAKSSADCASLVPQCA
RGS4 act: potentiators or activators of RGS4 | B-score at 10 µM | HEK293 M3R/inducible RGS4, carbachol calcium flux Fluo4; stronger effect = lower value | hit rate 0.92% among 310,000 | AID 463111;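 active = B-score of the integrated calcium signal more than 4 SD below the library mean, with starting fluorescence not abnormally high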;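 also: negative B-score means reduced calcium response which marks RGS4 activation or potentiation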
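Test system: HEK293 cells with stable M3R and inducible RGS4; also added: carbachol at ECmax as muscarinic agonist stimulus; schedule: dye loading 30 min 37 °C, buffer rest 30 min RT; technique: kinetic calcium fluorescence imaging with Fluo4-AM dye, 2 µM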
MrgX1 antagonist: antagonists of human MrgX1 receptor; Q96LB2; B-score at 10 µM; MRGX1-HEK293 calcium flux, Fluo-4, BAM8-22 antagonism; stronger effect = lower value; AID 588676; hit rate 1.3% among 310,000;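 active = calcium-response B-score plate-corrected more than 3 library SD below zero, starting fluorescence within 5 deviations, no agonist response on first addition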;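 also: peak minus trough fluorescence over baseline after final BAM8-22 challenge near maximal dose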
MrgX1 PAM: human MrgX1 positive allosteric modulation, primary screen | MrgX1-HEK293, Fluo-4 calcium flux, FDSS; stronger effect = higher value | B-score at 10 µM | Q96LB2 | hit rate 0.63% among 310,000;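 active = plate-corrected calcium response at least 3 library SD above typical, normal starting fluorescence, not activating the receptor alone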;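 also: compound read alongside a low EC10 to EC30 dose of BAM8-22 agonist; peak minus trough fluorescence over baseline measured at the second addition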
* hit, by the source's call; i = inactive; nt = no result shown; ! = a repeat was not active. Rows were chosen to be rich in hits. Some 3.5% of all compounds tested hit in one or more screens of this group.

SMILES	MrgX1 ag	RGS4 block	RGS4 act	MrgX1 antagonist	MrgX1 PAM
C/C(=N/NC(=O)c1sc(=S)n(C)c1C)c1ccccc1	i	i	i	i	i
COC(=O)c1sc(NC(=O)c2ccc(C)o2)nc1C	i	i	i	i	i
CCC(=O)NC(=S)NNC(=O)c1ccc(O)cc1	i	i	i	i	i
O=C(NCC1CCCO1)/C(=C\c1cccc([N+](=O)[O-])c1)NC(=O)c1ccccc1 (centres undefined)	i	i	i	-5.7*	i
CC(=O)Nc1sc(N/N=C/c2ccc(C)cc2)nc1-c1ccc(C)cc1	i	i	i	i	i
OC(CC#CCN1CCCCC1)(c1ccccc1)c1ccccc1	i	i	-7.5*	i	i
c1ccc2c(c1)CC(N1CCCCC1)c1ccccc1S2 (centres undefined)	i	i	i	i	i
CC(C)CCNCC1OCc2ccccc2CO1	i	i	i	i	i
O=C(c1ccccc1)c1ccc(OCC(O)CNCc2cccc(Cl)c2)cc1 (centres undefined)	i	i	i	i	i
N#CC1=C(S)N(c2ccccc2)C(c2ccc(-c3ccccc3Cl)o2)NC1=O (centres undefined)	i	i	i	i	i
CCc1ccc(CN2CCC(Oc3ccc(C(=O)N4CCCC4)cc3)CC2)cc1	i	i	i	i	i
COc1ccccc1C(=O)COC(=O)c1ccccc1OCC(=O)Nc1ccc(SC(F)F)cc1	i	i	-7.8*	i	i
Cc1ccc(S(=O)(=O)N2[C@@H](c3ccccc3F)C(C(=O)O)=CC[C@H]2c2ccc3c(c2)OCO3)cc1	i	nt	nt	i	14*
C=CCNCc1cc(=O)n2c(-c3ccccc3)csc2n1	i	i	-8.8*	i	i
C/C(=N/NC(=O)CSc1nc2ccccc2n1C)c1ccc(O)cc1	i	i	i	-4.9*	i
CCN1/C(=C/c2cccc[n+]2C)Sc2ccc(OC)cc21	i	i	-7.5*	-6.1*	i
COc1ccc(C2C=C(c3ccccc3)Nc3ncnn32)cc1 (centres undefined)	i	i	i	i	10*
COc1ccc(-c2cc(C(F)(F)F)c3c(n2)sc2c(O)cc(=O)[nH]c23)c(OC)c1	39*	i	i	i	i
O=C(NCCc1ccccc1)c1ccc2c(=O)[nH]c3c(C(=O)NCC4CCCO4)sc(=S)n3c2c1 (centres undefined)	i	i	i	i	i
C=CCNC(=O)c1ccc(C2SCC(=O)N2Cc2ccccc2)cc1 (centres undefined)	i	i	i	i	i
O=C(/C=C/Nc1ccc(Br)cc1F)c1ccccc1	i	i	i	-6*	i
O=C(O)CCC(=O)Nc1ccc(C(=O)OC2CCCCC2)cc1	i	i	i	i	i
C=CCOc1ccc(C2OC34CCCCC3C(C#N)(C#N)C2(C#N)C(=N)O4)cc1 (centres undefined)	27*	i	i	i	i
Cc1ccc(NC(=O)CN(C)C(=O)c2ccc(NC(=O)CC3SC(N4CCCC4)=NC3=O)cc2)cc1 (centres undefined)	i	i	i	-9.6*	i
Cc1ccc(SCc2c(-c3ccccc3)nn(C)c2Cl)cc1	i	i	i	i	i
SMILES	MrgX1 ag	RGS4 block	RGS4 act	MrgX1 antagonist	MrgX1 PAM
CC(C)CN1C(=S)SC(C)(C)C1n1oc(=O)n(-c2ccc(Cl)cc2)c1=O (centres undefined)	i	i	-11*	i	i
CCC(C)(C)c1ccc(OCCCC[n+]2cccc(C)c2)c(C(C)(C)CC)c1	nt	i	-8.1*	nt	nt
COc1ccc(C2=NOC(C(=O)NCCCn3ccnc3)C2)cc1 (centres undefined)	i	i	i	i	i
O=C(NCCNC(=O)c1cnccn1)c1cccc(Cl)c1	i	i	i	i	i
O=C(Nc1ccccc1N1CCOCC1)c1ccccc1NS(=O)(=O)c1ccc(F)c(F)c1	i	i	i	i	i
N#C/C(=C\c1ccc(C#N)cc1)C(=O)N1CCCC1	i	5.1*	i	i	i
CSc1ccc(CNCCCN(C)C)cc1	i	i	i	i	i
CCC(=O)c1ccc(OCC(O)CN(CCc2ccccc2)Cc2ccccc2)cc1 (centres undefined)	i	i	-8.3*	i	i
Cc1ccc(S(=O)(=O)CC#CCOC(=O)c2ccc([N+](=O)[O-])cc2)cc1	43*	i	i	i	i
CCOC(=O)C1=C(C)N=c2s/c(=C\c3ccc(OC(C)=O)cc3)c(=O)n2C1/C=C/c1ccccc1 (centres undefined)	i	i	-11*	i	i
CCOC(=O)c1ccc2c(c1)N(CC(=O)N1CCCC1)C(=O)C(C)(C)O2	i	i	i	i	i
CCCOc1ccc(C(=O)NNC(=S)NC(=O)c2cc(-c3ccc(Cl)cc3)nc3ccccc23)cc1	i	i	-9*	i	i
Cc1c(C)c2c(OCC(=O)O)cc3c(c2oc1=O)CCC(C)(C)O3	i	i	i	i	i
N/C(=N\OC(=O)c1cccnc1)c1ccc(Cl)cc1Cl	i	i	i	-4.6*	i
COc1cc(/C=C2\SC(c3ccc(C)cc3)=NC2=O)ccc1O	i	i	i	-5.8*	i
CCc1ccc(NC(=O)CCC(=O)c2ccccc2)cc1	i	i	i	i	i
O=[N+]([O-])c1cnc(Sc2ccncn2)s1	i	i	-9.8*	i	i
NC(=O)c1ncn([C@@H]2O[C@H](CO)[C@@H](O)[C@H]2O)c1O	i	i	i	-9*	i
CCCOC(=O)c1ccc(Oc2cn[nH]c2-c2ccc(OC)cc2O)cc1	i	i	-7.5*	i	i
O=C(NC1=C(Nc2ccc(Cl)cc2)C(=O)c2ccccc2C1=O)c1ccccc1	i	i	i	i	i
Cn1nnc2cc(C(=O)N3CCN(c4ccccn4)CC3)ccc21	i	i	i	i	i
COc1ccc(Cl)cc1NC(=O)c1c(-c2ccccc2)noc1C	i	i	i	i	i
COc1ccc(OC)c(S(=O)(=O)NC(N)=NCCc2ccccc2)c1	i	i	i	i	i
CC(=O)Nc1ccc(N2C(=O)CSC2c2cccc(Br)c2)cc1 (centres undefined)	i	i	i	i	i
Cc1cc(C)nc(NC(=O)NS(=O)(=O)N2CCCCCC2)n1	i	i	i	i	i
